Compound activity as filed in PubChem BioAssay.
The list is not random: actives were taken first. Their share in the collection is about 9.6%.
b-catenin transl = modulators of beta-catenin nuclear translocation. hit rate 0.3% among 190,000. HeLa beta-catenin nuclear translocation, immunofluorescence imaging. AID 1665. nuclear translocation activity, % at 5 µM;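 active = nuclear translocation activity above 50% at 5 µM, with a well cell count of 50 or more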;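 note: per-cell ratio of nuclear to cytoplasmic median beta-catenin stain intensity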
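System: HeLa cells, endogenous beta-catenin; compound dosing: 5 µM primary single dose, 0.1% DMSO, 0.02–20 µM confirmation series; incubation: 24 h compound exposure at 37°C, 5% CO2; signal: beta-catenin immunofluorescence imaging with DAPI; evaluation: % activation, nuclear-to-cytoplasmic median beta-catenin signal ratio per cell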
L major viab = reduces viability of Leishmania major promastigotes. inhibition, % at 10 µM. resazurin fluorescence viability. hit rate 9% among 200,000; in the data active = inhibition above about 50%;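 note: promastigotes grown with compound for 44 hours at 28 °C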
BaF3 tox = reduces parental Ba/F3 cell viability, JAK2V617F counter-screen | CellTiter-Glo ATP luminescence | inhibition, % at 5.6 µM | hit rate 1.1% among 220,000 | AID 1486;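 active = inhibition above a per-campaign cutoff, the mean inhibition of all tested compounds plus 3 SD, cut at about 27% in these data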
Ba/F3 V617F tox = loss of viability in JAK2V617F-driven Ba/F3 cells. Ba/F3 EpoR-JAK2V617F viability, ATP luminescence. inhibition, % at 5.6 µM. hit rate 1.1% among 220,000. AID 1446;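 active = inhibition above the campaign mean plus 3 SD over all tested compounds, cut at about 24% in these data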;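 note: cytokine-independent growth of Ba/F3 cells driven by EpoR plus mutant JAK2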
MT stabilize HCS = microtubule stabilizers in HeLa cells. % tubulin-high responders, % at 10 µM. HeLa tubulin immunostaining HCS, 24 h; share of cells brighter than vehicle mean+2SD. hit rate 0.83% among 200,000;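 active = plate Z-score above 3 for both tubulin-high and condensed-nucleus cell shares, with cell loss under 80%, at 10 µM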;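 note: anti alpha tubulin signal scored within the nucleus-defined area of each cell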
APP 5UTR inh = APP translation inhibition; AID 1285; inhibition, % at 2 µM; hit rate 0.82% among 190,000; SH-SY5Y APP 5'UTR-luciferase reporter, luminescence;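 active = inhibition above a set limit, derived from the sample mean plus 3 SD, cut at about 45% in these data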
Numbers stand for hits.

How did Cc1ccc(NC(=O)CSc2nn(-c3ccc(Cl)cc3)c(=S)s2)cc1S(=O)(=O)N(C)C do in these assays?
b-catenin transl: inactive; L major viab: 97.2; BaF3 tox: inactive; Ba/F3 V617F tox: inactive; MT stabilize HCS: inactive; APP 5UTR inh: inactive

Results for COc1cc(/C=C/C(=O)OCC(=O)Nc2ccc3c(c2)OCCO3)ccc1OCC#N ?
b-catenin transl: inactive; L major viab: inactive; BaF3 tox: inactive; Ba/F3 V617F tox: inactive; MT stabilize HCS: inactive; APP 5UTR inh: inactive

How did CCOc1cc(S(=O)(=O)NCc2ccncc2)ccc1Cl do in these assays?
b-catenin transl: inactive; L major viab: inactive; BaF3 tox: 84.3; Ba/F3 V617F tox: 63.9; MT stabilize HCS: inactive; APP 5UTR inh: inactive

How did COc1ccc(C(=O)c2c(C(F)(F)F)oc3c2C(=O)c2ccccc2C3=O)cc1 do in these assays?
b-catenin transl: inactive; L major viab: 100; BaF3 tox: inactive; Ba/F3 V617F tox: inactive; MT stabilize HCS: inactive; APP 5UTR inh: inactive

Results for NC(N)=N/N=C/c1ccc2cccc(OCc3ccccc3)c2n1 ?
b-catenin transl: inactive; BaF3 tox: inactive; Ba/F3 V617F tox: inactive

How did CCCN(CCC)c1nc(N)nc(-c2cc(Cl)ccc2OC)n1 do in these assays?
b-catenin transl: inactive; L major viab: 58.2; BaF3 tox: inactive; Ba/F3 V617F tox: inactive; MT stabilize HCS: inactive; APP 5UTR inh: inactive

What do the screens show for `C/C(=N/NC(=O)COc1cc(C)ccc1C(C)C)C(=O)O`?
b-catenin transl: inactive; L major viab: inactive; BaF3 tox: inactive; Ba/F3 V617F tox: inactive; MT stabilize HCS: inactive; APP 5UTR inh: 82.1

How did CCN(CC)c1ccc(Nc2nc(N3CCOCC3)c3ccccc3n2)cc1 do in these assays?
b-catenin transl: inactive; L major viab: 97; BaF3 tox: inactive; Ba/F3 V617F tox: inactive; MT stabilize HCS: inactive; APP 5UTR inh: inactive

How did COc1ccc(OCCOCCOc2ccc(C)cc2[N+](=O)[O-])cc1 do in these assays?
b-catenin transl: inactive; L major viab: inactive; BaF3 tox: inactive; Ba/F3 V617F tox: inactive; MT stabilize HCS: inactive; APP 5UTR inh: inactive

What do the screens show for `CC(C)Sc1nnc(-c2c[nH]c3ccccc23)n1C`?
L major viab: inactive; BaF3 tox: inactive; Ba/F3 V617F tox: inactive; MT stabilize HCS: inactive

How did O=C(OCn1ncc(Cl)c(Cl)c1=O)c1ccc(C(F)(F)F)cc1 do in these assays?
L major viab: inactive; BaF3 tox: inactive; Ba/F3 V617F tox: inactive; MT stabilize HCS: inactive; APP 5UTR inh: inactive

Results for COc1ccc(NC(=O)CN(C)CC(=O)Nc2cccc(S(=O)(=O)N(C)c3ccccc3)c2)cc1 ?
b-catenin transl: inactive; L major viab: 81; BaF3 tox: inactive; Ba/F3 V617F tox: inactive; MT stabilize HCS: inactive; APP 5UTR inh: inactive

How did COc1ccc(C)cc1NC(=O)NC1CCN(Cc2ccccc2)CC1 do in these assays?
b-catenin transl: inactive; L major viab: 65; BaF3 tox: inactive; Ba/F3 V617F tox: inactive; MT stabilize HCS: inactive; APP 5UTR inh: inactive

How did Cc1sc2ncnc(Sc3nnnn3-c3ccccc3)c2c1C do in these assays?
b-catenin transl: inactive; L major viab: 89; BaF3 tox: inactive; Ba/F3 V617F tox: inactive; MT stabilize HCS: inactive; APP 5UTR inh: inactive

Results for O=C(c1ccc2c(c1)OCO2)N1CCCC1 ?
b-catenin transl: inactive; L major viab: inactive; BaF3 tox: inactive; Ba/F3 V617F tox: inactive; MT stabilize HCS: inactive; APP 5UTR inh: inactive

Results for CCS(=O)(=O)N1Cc2ccccc2CC1C(=O)Nc1nc2c(C)cccc2s1 (centres undefined) ?
b-catenin transl: inactive; L major viab: 55; BaF3 tox: inactive; Ba/F3 V617F tox: inactive; MT stabilize HCS: inactive; APP 5UTR inh: inactive

Results for COc1ccc(NC(=O)CN2CCN(C(=S)NC3CCCC3)CC2)cc1 ?
b-catenin transl: inactive; BaF3 tox: inactive; Ba/F3 V617F tox: inactive

How did O=C(N/N=C/c1ccc[nH]1)c1cc(-c2ccc(Cl)cc2)nc2ccccc12 do in these assays?
b-catenin transl: inactive; L major viab: 90; BaF3 tox: inactive; Ba/F3 V617F tox: inactive; MT stabilize HCS: inactive; APP 5UTR inh: inactive

How did O=C(CN(c1ccccc1)S(=O)(=O)c1ccccc1)NCCSc1ccccn1 do in these assays?
b-catenin transl: inactive; L major viab: inactive; BaF3 tox: inactive; Ba/F3 V617F tox: inactive; MT stabilize HCS: inactive; APP 5UTR inh: inactive
